This is an account of results in ChEMBL document CHEMBL3351962, “Discovery of 1H-indole-2-carboxamides as novel inhibitors of the androgen receptor binding function 3 (BF3)” (J Med Chem, 2014).

Calls of active or inactive are those of the source. The calls are words filed in the database; no cut-off is given here.

The target of series [1] is T1, Androgen receptor (Homo sapiens) (UniProt P10275).
T1 sequence (whole entry): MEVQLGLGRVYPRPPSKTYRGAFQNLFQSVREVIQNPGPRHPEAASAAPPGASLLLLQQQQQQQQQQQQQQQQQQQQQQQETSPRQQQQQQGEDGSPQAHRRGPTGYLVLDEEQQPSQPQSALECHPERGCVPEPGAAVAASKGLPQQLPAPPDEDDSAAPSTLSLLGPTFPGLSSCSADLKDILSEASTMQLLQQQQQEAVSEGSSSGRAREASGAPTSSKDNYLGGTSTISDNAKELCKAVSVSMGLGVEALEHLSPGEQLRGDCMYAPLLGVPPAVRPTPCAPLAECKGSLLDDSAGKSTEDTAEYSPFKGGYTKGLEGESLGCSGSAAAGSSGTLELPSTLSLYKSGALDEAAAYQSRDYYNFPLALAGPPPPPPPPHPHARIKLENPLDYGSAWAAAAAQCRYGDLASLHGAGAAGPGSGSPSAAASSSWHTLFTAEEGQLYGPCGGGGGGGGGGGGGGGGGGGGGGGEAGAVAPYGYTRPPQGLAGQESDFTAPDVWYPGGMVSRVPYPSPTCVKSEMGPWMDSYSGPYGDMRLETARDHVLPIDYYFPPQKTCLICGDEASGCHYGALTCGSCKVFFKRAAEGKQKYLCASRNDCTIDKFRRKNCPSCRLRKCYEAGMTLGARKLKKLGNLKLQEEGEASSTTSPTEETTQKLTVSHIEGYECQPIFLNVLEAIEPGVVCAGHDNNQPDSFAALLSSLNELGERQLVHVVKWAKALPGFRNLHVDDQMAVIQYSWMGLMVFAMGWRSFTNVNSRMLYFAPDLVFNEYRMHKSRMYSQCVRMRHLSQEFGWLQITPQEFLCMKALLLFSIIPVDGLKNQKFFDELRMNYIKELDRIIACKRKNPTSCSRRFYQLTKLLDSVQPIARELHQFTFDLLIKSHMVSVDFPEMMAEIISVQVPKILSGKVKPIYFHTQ
Briefly: Displacement of SRC2 peptide from activation function 2 domain of androgen receptor (unknown origin).

In series [2] the target is T2, Androgen receptor (Homo sapiens, UniProt P10275).
T2 sequence (P10275 whole entry): T1 sequence (whole entry)
Briefly: Inhibition of androgen receptor binding function 3 in human LNCAP cells containing androgen-responsive probasin-derived promoter assessed as reduction in PSA expression after 3 days by […] assay. Format: cell-based. Put shortly: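 PSA levels measured in LNCaP cells across a dose range (0−6.25 μM in dose-response curve); IC50 from the dose-dependent decrease of PSA.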

In series [3] the target is T2, Androgen receptor. Briefly: Inhibition of androgen receptor binding function 3 in eGFP-expressing human LNCAP cells containing androgen-responsive probasin-derived promoter assessed as reduction in androgen receptor transcriptional activity after 3 days. Format: cell-based. The procedure, abridged:
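eGFP reporter of AR transcriptional activity in LNCaP cells; concentration titration (0−12.5 μM in dose-response); mean of two independent experiments in triplicate (n = 6), SEM; IC50 by fitting log inhibitor concentration vs % activation.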

The target in series [4] is T1, Androgen receptor (Homo sapiens). Briefly: Inhibition of androgen receptor binding function 3 in eGFP-expressing human LNCAP cells containing androgen-responsive probasin-derived promoter assessed as reduction in androgen receptor transcriptional activity at 3 uM after 3 days. In kind it is cell-based.
Series [5] shares this target. The experiment in a line: Displacement of androgen from androgen binding site of androgen receptor (unknown origin).
Series [6] shares this target. The experiment in a line: Direct reversible binding affinity to super-streptavidin bound biotinylated androgen receptor ligand binding domain (unknown origin) expressed in Escherichia coli BL21 by bio-layer Interferometry assay. The procedure, abridged: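 Biolayer interferometry of direct, reversible binding to AR LBD; dose-response with compound at 0−50 μM or 0−100 μM.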
Background: In BLI a coated tip is dipped into the sample, and binding shifts an interference pattern.

The nature of series [7]: Solubility of the compound at high drug level. In kind it is physicochemical.
In the next series the test system is MR49F. Briefly: Antiproliferative activity against enzalutamide-resistant human MR49F cells at 10 uM after 4 days by MTS assay. Format: functional, cell-based. In general terms: Tetrazolium assays rely on reduction of a dye to a coloured formazan, in cell work by metabolically active cells.
The next series deals with PC-3. Briefly: Antiproliferative activity against androgen receptor-independent human PC3 cells after 4 days by MTS assay. Format: functional, cell-based. Put shortly:
(§1)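 MTS viability assay in LNCaP (androgen-stimulated), enzalutamide-resistant MR49F (LNCaP-derived) and androgen-independent PC3 cells; compounds added in serial concentrations, viability read after 4 days of incubation; IC50 from dose-response curves.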

Series [8] concerns the target T2, Androgen receptor.
Series [9] in a line: Antiproliferative activity against enzalutamide-resistant human MR49F cells after 4 days by MTS assay. Format: functional, cell-based. Conditions: 96 h. The procedure, abridged: as §1
Another series relates to LNCaP. Briefly: Antiproliferative activity against human LNCAP cells after 4 days by MTS assay. In kind it is functional, cell-based. Conditions: 96 h. Put shortly:
as §1

The inhibition is the percentage by which the read-out fell short of the control. Broadly, the IC50 is the concentration that gives 50% inhibition. As to `Cc1ccc(CN(C(=O)c2cc3ccccc3[nH]2)C(C)C)o1`, the inhibition result in series [1] and in [5] was “inactive” in each case. Further, the IC50 came to 3.42 µM on Androgen receptor [2] and 3.32 µM at Androgen receptor [3]. Further, the inhibition in series [4] was over 50%. Moreover, the Activity entry in series [6] was “Dose-dependent effect”.
As to `CN(Cc1cccs1)C(=O)c1cc2ccc(F)cc2[nH]1`, the inhibition entry in series [1] and in [5] was “inactive” throughout. The IC50 on Androgen receptor [2] amounted to 5.45 µM; at Androgen receptor [3] it was 3.38 µM. In addition, the inhibition in series [4] was over 50%.
Take `Cc1ccc2cc(C(=O)N(Cc3ccc(C)o3)C(C)C)[nH]c2c1`: the inhibition entry in series [1] and in [5] was “inactive” throughout. Besides, the half-maximal inhibitory concentration (IC50) was determined as 1.65 µM at Androgen receptor [2] and 2.89 µM on Androgen receptor [3]. For the same compound, the inhibition in [4] is over 50%.
Consider `N#CCCN(Cc1ccccc1)C(=O)c1cc2ccccc2[nH]1`, for which the inhibition entry in series [1] and in [5] was “inactive” throughout. The IC50 at Androgen receptor [2] was 4.58 µM; at Androgen receptor [3] it was 7.51 µM. Also, the inhibition in series [4] is over 50%.
Regarding `CN(Cc1ccc(Br)s1)C(=O)c1cc2ccc(F)cc2[nH]1`, the inhibition result in series [1] and in [5] was “inactive” in each case. For the same compound, the half-inhibitory concentration (IC50) on Androgen receptor [2] was found to be 3.06 µM; on Androgen receptor [3], 3.53 µM. In addition, in series [4], the inhibition was over 50%.
For `CC(C)N(Cc1ccco1)C(=O)c1cc2cc(F)ccc2[nH]1`, the inhibition entry in [1] and in series [5] was “inactive” throughout. Further, the concentration for half-maximal inhibition (IC50) at Androgen receptor [2] turned out to be 0.5 µM; at Androgen receptor [3] it was 0.6 µM. For the same compound, the inhibition in series [4] was over 50%. The solubility entry in series [7] is given as “Insoluble”.
Turning to `Cc1ccc2[nH]c(C(=O)N(Cc3ccco3)C(C)C)cc2c1`, the inhibition entry in series [1] and in series [5] was “inactive” each time. The IC50 is 1.2 µM on Androgen receptor [2] and 1.3 µM at Androgen receptor [3]. Besides, the inhibition in series [4] is over 50%.
As to `O=C(c1cc2ccc(F)cc2[nH]1)N(Cc1ccco1)Cc1ccco1`, the inhibition entry in series [1] and in series [5] was “inactive” throughout. Further, the IC50 came out at 5.48 µM on Androgen receptor [2] and 4.04 µM on Androgen receptor [3]. Also, in series [4], the inhibition was over 50%.
In the case of `Cc1ccc(CN(C(=O)c2cc3cc(F)ccc3[nH]2)C(C)C)o1`, the inhibition result in series [1] and in series [5] was “inactive” throughout. In addition, the values for the IC50 at Androgen receptor [2] and on Androgen receptor [3] were 1.38 µM and 1.1 µM, respectively. For the same compound, the inhibition in [4] was over 50%.
For the compound `Cc1ccc2[nH]c(C(=O)N(Cc3ccc(C)o3)C(C)C)cc2c1`, the inhibition entry in series [1] and in series [5] was “inactive” each time. For the same compound, the results for the IC50 at Androgen receptor [2] and on Androgen receptor [3] were 1.77 µM and 2.67 µM, respectively. Moreover, the inhibition in series [4] is over 50%.
With `Cc1ccc(CN(C(=O)c2cc3cccc(F)c3[nH]2)C(C)C)o1`, the inhibition result in series [1] and in series [5] was “inactive” throughout. The IC50 is 1.2 µM at Androgen receptor [2] and 1 µM at Androgen receptor [3]. Besides, in [4], the inhibition was over 50%.
Regarding `CNC(=O)c1ccc(N2C(=S)N(c3ccc(C#N)c(C(F)(F)F)c3)C(=O)C2(C)C)cc1F`, the inhibition entry in the series on MR49F was “inactive”.
Take `CC(C)N(Cc1ccco1)C(=O)c1cc2cc(C(F)(F)F)ccc2[nH]1`: the inhibition result in series [1] and in series [5] was “inactive” throughout. The concentration for half-maximal inhibition (IC50) on Androgen receptor [2] came out at 5.29 µM; at Androgen receptor [3], 5.2 µM. Moreover, the inhibition in series [4] was over 50%.
With `Cc1ccc(CN(C)C(=O)c2cc3cc(F)ccc3[nH]2)o1`, the inhibition result in series [1] and in series [5] was “inactive” each time. Moreover, the IC50 on Androgen receptor [2] was 6.56 µM; on Androgen receptor [3], 9.44 µM. Besides, the inhibition in series [4] was over 50%.
With `CN(Cc1ccc(Br)o1)C(=O)c1cc2ccc(F)cc2[nH]1`, the inhibition result in series [1] and in series [5] was “inactive” in each case. Also, the IC50 at Androgen receptor [2] was 8.09 µM; on Androgen receptor [3], 15.7 µM. For the same compound, the inhibition in series [4] is over 50%.
Take `Cc1ccc(CN(C(=O)c2cc3ccc(F)cc3[nH]2)C(C)C)o1`: the inhibition result (in the series on PC-3; in series [1]; in [5]) was “inactive” throughout. Moreover, the concentration for half-maximal inhibition (IC50) at Androgen receptor [2] stood at 0.84 µM; against Androgen receptor [8] it was 2.18 µM; at Androgen receptor [3] it was 0.7 µM; in series [9] it was 1.31 µM; in the series on LNCaP, 0.55 µM. Also, the inhibition in series [4] is over 50%. In addition, the result in [6] was Active.
`COCCN(Cc1ccco1)C(=O)c1cc2cc(F)ccc2[nH]1`: the inhibition result in [1] and in series [5] was “inactive” throughout. For the same compound, the figures for the IC50 on Androgen receptor [2] and at Androgen receptor [3] were 6.62 µM and 6.47 µM, respectively. For the same compound, the inhibition in [4] was over 50%.
With `CC(C)N(Cc1ccco1)C(=O)c1cc2ccc(F)cc2[nH]1`, the inhibition entry in series [1] and in series [5] was “inactive” in each case. Besides, the IC50 at Androgen receptor [2] was 0.53 µM; at Androgen receptor [3] it was 0.43 µM. In series [4], the inhibition was over 50%. The solubility result in series [7] is on record as “Insoluble”.
For the compound `Cc1ccc2cc(C(=O)N(Cc3ccco3)C(C)C)[nH]c2c1`, the inhibition result in series [1] and in series [5] was “inactive” in each case. Also, the IC50 turned out to be 0.85 µM on Androgen receptor [2] and 1.02 µM on Androgen receptor [3]. The inhibition in [4] was over 50%.
